From the M2OR odorant receptor database

Legend:
Conditions in all cases: stereoisomer not certain
[1] = tested on: O4F15 A272T
In short: (§1)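 Whether a receptor–molecule pair is responsive (active) rests on the original authors' judgment that its measured signal was statistically different from baseline. Pairs without that judgment are non-responsive (inactive). Sources used varied assay methods, commonly transient luciferase assays in mammalian cell lines.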

[2] = tested on: O4F15 S149F
In short: as §1

[3] = tested on: O4F17
In short: as §1
Target sequence in this assay (as listed by the source): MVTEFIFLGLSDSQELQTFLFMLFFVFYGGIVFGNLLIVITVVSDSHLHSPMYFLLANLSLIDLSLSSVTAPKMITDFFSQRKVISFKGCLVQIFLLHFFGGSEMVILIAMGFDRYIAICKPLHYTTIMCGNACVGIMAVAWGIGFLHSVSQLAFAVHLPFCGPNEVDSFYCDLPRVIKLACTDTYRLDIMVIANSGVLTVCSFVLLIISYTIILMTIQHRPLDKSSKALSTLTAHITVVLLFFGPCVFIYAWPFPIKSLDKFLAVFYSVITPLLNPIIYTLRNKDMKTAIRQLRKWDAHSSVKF

[4] = tested on: O4F17; remark: listed apart in the source
In short: as §1
Target sequence in this assay (as listed by the source): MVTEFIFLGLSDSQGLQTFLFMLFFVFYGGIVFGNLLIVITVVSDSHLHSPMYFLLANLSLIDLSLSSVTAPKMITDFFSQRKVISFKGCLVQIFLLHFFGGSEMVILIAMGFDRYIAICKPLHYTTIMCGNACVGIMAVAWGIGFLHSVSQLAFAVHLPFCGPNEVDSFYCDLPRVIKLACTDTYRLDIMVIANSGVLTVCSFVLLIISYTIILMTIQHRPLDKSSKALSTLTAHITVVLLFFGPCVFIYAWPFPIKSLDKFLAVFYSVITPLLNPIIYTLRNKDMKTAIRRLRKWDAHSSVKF

[5] = tested on: O4F21 F44L
Sequence of O4F21 F44L (as listed by the source, stated change not applied): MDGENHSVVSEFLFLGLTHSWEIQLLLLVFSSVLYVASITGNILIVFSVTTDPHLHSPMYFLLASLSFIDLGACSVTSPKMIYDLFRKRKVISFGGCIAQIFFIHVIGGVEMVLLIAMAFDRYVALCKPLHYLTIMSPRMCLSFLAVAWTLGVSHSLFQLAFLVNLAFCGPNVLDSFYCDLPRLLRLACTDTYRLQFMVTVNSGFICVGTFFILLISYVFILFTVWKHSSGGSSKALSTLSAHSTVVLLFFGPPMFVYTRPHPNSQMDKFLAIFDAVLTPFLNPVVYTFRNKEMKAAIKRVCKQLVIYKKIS
In short: as §1

[6] = tested on: O51A7 E8D
Sequence of O51A7 E8D (as listed by the source): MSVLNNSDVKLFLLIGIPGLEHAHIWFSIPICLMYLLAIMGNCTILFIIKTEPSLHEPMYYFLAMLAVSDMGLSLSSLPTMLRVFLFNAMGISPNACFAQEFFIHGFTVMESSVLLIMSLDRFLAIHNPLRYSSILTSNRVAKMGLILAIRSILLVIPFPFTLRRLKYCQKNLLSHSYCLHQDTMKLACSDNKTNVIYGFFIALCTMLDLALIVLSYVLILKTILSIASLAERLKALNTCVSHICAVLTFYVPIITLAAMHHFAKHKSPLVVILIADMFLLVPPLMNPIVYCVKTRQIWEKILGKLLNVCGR
In short: as §1

[7] = tested on: O51B2 C120R C209S P283S
In short: as §1

[8] = tested on: O51B4 M147T
Sequence of O51B4 M147T (as listed by the source, stated change not applied): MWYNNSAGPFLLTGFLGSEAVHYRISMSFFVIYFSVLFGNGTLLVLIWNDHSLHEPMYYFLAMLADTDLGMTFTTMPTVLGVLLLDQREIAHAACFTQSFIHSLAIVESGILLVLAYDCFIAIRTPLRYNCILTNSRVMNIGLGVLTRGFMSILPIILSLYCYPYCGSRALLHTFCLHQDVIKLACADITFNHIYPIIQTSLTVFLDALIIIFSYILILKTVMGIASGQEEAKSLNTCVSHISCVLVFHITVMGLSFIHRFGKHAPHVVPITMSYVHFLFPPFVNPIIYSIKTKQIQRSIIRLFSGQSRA
In short: as §1

[9] = tested on: O51B4
In short: as §1

[10] = tested on: O51B5 G5S I102T P160L
In short: as §1

[11] = tested on: O51D1 I89V
Sequence of O51D1 I89V (as listed by the source, stated change not applied): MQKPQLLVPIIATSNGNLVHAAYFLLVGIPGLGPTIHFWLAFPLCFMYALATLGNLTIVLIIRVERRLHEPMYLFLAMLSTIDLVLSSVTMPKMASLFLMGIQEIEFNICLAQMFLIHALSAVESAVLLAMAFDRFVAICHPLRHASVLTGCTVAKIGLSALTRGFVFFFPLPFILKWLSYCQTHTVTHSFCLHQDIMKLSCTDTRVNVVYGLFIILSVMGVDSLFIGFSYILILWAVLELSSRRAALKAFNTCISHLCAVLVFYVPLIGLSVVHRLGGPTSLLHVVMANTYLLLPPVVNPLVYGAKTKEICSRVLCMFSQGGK
In short: as §1

[12] = tested on: O51F1
In short: as §1
Target sequence in this assay (as listed by the source): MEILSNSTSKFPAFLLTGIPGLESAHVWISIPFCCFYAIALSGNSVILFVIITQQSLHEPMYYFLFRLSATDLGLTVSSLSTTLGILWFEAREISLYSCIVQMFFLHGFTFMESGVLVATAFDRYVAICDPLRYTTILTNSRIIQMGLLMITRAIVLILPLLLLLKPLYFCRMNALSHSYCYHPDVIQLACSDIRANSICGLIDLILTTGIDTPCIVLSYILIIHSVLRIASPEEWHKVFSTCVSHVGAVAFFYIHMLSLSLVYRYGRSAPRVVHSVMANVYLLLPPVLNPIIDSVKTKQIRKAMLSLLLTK

[13] = tested on: O51F1; remark: listed apart in the source
In short: as §1
Target sequence in this assay (as listed by the source): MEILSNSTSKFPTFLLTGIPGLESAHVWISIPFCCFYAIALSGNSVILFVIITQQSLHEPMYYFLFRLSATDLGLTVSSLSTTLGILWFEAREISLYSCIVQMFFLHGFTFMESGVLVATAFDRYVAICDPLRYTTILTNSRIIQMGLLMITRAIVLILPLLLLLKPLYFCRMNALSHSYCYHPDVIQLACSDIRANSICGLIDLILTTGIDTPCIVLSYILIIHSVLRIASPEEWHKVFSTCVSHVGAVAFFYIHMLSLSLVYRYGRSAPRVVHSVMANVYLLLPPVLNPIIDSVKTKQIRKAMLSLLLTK

[14] = tested on: O51F2 Y341S
Sequence of O51F2 Y341S (as listed by the source, stated change not applied): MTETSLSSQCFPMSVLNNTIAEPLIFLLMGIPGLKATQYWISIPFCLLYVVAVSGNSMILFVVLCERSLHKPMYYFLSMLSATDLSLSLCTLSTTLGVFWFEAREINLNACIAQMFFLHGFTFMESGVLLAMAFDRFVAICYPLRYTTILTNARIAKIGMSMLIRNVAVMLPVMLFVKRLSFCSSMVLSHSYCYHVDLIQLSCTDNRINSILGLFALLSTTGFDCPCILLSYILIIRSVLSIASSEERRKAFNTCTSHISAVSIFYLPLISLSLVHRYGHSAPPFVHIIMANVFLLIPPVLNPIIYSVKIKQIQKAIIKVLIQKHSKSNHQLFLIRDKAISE
In short: as §1

[15] = tested on: O51G1
Sequence of O51G1 (as listed by the source): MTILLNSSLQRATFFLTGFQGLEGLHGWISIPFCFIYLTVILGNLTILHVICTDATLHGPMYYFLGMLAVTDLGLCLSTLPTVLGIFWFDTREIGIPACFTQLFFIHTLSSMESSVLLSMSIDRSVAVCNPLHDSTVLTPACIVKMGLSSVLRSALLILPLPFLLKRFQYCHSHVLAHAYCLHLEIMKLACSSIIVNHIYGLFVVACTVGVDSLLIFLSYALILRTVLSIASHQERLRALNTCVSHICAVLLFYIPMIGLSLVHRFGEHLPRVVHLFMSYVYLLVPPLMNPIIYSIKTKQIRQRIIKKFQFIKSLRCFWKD
In short: as §1

[16] = tested on: O51I1 V164L
Sequence of O51I1 V164L (as listed by the source, stated change not applied): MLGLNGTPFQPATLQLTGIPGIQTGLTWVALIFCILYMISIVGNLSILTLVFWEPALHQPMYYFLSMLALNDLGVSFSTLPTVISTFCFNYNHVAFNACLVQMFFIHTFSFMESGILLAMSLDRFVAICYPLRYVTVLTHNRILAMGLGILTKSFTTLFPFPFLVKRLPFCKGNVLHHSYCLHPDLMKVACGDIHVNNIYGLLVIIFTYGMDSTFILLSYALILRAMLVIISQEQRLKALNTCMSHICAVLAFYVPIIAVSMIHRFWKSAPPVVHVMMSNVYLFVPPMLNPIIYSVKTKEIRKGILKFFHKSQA
In short: as §1

[17] = tested on: O51J1 R75H I202V
In short: as §1

[18] = tested on: O51L1
In short: as §1

[19] = tested on: O51L1; remark: listed apart in the source
In short: as §1
Target sequence in this assay (as listed by the source): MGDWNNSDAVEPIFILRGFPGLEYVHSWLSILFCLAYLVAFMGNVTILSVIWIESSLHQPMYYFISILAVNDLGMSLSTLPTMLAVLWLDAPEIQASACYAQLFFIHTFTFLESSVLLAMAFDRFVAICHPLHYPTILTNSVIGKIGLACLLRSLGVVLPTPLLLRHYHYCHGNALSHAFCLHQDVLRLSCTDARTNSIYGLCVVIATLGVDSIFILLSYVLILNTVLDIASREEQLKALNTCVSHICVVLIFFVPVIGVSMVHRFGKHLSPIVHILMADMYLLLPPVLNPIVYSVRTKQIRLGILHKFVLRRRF

[20] = tested on: O51T1
Sequence of O51T1 (as listed by the source): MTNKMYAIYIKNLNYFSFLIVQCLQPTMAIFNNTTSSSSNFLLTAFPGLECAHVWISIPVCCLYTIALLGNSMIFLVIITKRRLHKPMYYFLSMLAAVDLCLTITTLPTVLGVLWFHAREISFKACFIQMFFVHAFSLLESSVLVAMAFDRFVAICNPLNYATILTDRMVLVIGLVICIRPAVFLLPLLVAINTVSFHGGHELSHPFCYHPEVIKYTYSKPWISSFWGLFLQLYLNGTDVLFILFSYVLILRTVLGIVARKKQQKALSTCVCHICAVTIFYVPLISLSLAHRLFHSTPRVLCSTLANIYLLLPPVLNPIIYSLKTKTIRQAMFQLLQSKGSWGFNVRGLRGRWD
In short: as §1

Measured: odorant receptor agonist call;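 also: active if original authors judged signal statistically different from baseline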

Sequence of O4F15 A272T (as listed by the source, stated change not applied): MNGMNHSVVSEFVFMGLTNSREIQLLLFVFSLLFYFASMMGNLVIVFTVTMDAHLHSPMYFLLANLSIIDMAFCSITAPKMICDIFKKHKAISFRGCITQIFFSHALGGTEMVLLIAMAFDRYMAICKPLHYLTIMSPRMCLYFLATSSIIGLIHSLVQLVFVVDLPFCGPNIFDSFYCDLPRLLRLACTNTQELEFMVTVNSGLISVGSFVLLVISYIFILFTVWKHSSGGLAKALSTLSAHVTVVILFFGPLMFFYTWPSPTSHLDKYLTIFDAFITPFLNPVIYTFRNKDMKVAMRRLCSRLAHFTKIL
Sequence of O4F15 S149F (as listed by the source, stated change not applied): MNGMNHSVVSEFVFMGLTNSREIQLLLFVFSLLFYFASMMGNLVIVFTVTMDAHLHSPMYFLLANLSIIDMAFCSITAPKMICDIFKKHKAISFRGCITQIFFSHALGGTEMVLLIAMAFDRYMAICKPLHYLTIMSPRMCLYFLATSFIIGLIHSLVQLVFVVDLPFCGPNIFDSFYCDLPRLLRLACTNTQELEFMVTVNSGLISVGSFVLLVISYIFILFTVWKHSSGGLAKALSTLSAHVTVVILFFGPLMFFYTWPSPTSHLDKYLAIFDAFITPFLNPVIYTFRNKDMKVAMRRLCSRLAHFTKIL

C=CCOC(=O)Cc1ccccc1
active: [18] | [19]
inactive: all other assays above
